In publication PMC11908206 (bioRxiv, 2025):
pEC50: −log10 of the molar value. Each block holds one compound with its values, some of them ahead of it.

What was measured:
[1] = tested on: Apc^Q1405X small intestinal organoids; assay: RNA-seq and GSEA of ApcQ1405X small intestinal organoids; format: cell-based, mouse; conditions: 250nM G007-LK or 500nM TDI-012804, 3 days; for transcriptional response (RNA-seq), Tnks1 KO: ApcQ1405X/Tnks1 KO organoids; for transcriptional response (RNA-seq), Tnks1 WT: ApcQ1405X/Tnks1 WT organoids
Procedure, shortened: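 Organoids plated at one six-well per condition in EN medium (basal Advanced DMEM/F12 with EGF 40 ng/ml and LDN 50 nM). Medium contained DMSO or test compound at 250 nM or 500 nM, then harvested for RNA isolation and sequencing.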

[2] = tested on: ApcQ1405X small intestinal organoids; assay: Organoid viability; format: cell-based, mouse; conditions: all Tnks1 genotypes, 6 days
[3] = tested on: ApcQ1405X small intestinal organoids; assay: Organoid viability; format: cell-based, mouse; conditions: 250nM
Procedure, shortened: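 Mouse ApcQ1405X small-intestinal organoids plated at high density in Matrigel, two wells per condition, in EN medium (EGF 40 ng/ml, LDN 50 nM) containing DMSO or 250 nM compound. Medium changed every 2 days. Every 4 days, alamarBlue added to one well and fluorescence read; the other well passaged 1:2 into the same condition. Run for 20 days; n = 3, mean with SEM.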

OVCAR4 cells = assay: Colony forming assay, OVCAR4; format: cell-based, human
PARP2 = PARP2 (Homo sapiens, UniProt Q9UGN5); assay: PARP2 inhibition; format: biochemical; conditions: Fig. S9
PARP2, sequence (Q9UGN5 whole entry, species assumed): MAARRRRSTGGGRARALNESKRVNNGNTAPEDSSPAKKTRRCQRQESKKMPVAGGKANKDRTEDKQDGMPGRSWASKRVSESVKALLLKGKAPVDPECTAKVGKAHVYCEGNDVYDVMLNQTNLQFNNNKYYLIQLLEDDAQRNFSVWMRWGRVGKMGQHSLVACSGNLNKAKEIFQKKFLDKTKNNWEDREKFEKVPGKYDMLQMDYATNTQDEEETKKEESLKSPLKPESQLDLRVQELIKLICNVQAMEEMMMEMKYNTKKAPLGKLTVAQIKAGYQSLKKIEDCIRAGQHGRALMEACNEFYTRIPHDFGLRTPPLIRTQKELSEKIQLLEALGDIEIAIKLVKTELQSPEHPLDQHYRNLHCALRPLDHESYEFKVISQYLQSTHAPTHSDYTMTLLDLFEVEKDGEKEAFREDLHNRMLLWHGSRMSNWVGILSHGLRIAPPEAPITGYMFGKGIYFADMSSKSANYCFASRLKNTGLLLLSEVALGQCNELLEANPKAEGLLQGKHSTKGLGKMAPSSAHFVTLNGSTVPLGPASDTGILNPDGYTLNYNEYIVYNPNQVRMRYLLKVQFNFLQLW

H23 cells = assay: Colony forming assay, H23; format: cell-based, human
PARP1 = PARP1 (Homo sapiens, UniProt P09874); assay: PARP1 inhibition; format: biochemical; conditions: Fig. S9
PARP1, sequence (P09874 whole entry, species assumed): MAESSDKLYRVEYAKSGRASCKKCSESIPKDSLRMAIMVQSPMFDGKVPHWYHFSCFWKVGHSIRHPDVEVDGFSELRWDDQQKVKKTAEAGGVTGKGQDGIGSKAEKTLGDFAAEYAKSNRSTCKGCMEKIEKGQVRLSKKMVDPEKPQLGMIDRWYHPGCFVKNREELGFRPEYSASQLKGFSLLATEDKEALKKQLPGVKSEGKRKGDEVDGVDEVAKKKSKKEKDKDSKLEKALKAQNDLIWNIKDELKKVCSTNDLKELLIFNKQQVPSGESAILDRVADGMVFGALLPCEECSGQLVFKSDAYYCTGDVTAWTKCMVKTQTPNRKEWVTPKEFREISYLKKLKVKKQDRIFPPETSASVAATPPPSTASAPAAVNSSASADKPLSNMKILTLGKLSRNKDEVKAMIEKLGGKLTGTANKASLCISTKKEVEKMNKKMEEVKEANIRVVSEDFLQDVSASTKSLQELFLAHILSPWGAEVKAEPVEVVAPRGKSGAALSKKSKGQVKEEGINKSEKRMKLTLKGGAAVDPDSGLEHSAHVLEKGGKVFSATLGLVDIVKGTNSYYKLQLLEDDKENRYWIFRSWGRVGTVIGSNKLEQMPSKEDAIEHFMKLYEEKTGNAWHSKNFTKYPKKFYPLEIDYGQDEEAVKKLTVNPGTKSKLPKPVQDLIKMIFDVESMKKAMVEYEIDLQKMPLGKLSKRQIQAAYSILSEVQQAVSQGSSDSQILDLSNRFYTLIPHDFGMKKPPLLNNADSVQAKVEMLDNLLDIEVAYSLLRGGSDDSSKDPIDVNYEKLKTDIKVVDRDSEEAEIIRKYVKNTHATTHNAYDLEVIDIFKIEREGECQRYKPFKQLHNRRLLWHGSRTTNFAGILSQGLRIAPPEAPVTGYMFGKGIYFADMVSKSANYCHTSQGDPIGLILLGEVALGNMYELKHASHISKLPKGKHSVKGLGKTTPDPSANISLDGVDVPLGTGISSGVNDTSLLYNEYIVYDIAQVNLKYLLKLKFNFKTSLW

[4] = tested on: ApcQ1405X/KrasG13D/p53Q97X small intestinal organoids; assay: Organoid viability; format: cell-based, mouse; conditions: six days
[5] = tested on: AXIN1 in TNKS1^KO DLD1 cells; format: cell-based; conditions: 24h
AXIN1 in H23 cells = assay: Western blot of AXIN1 in H23 cells; format: cell-based, human; conditions: 8p diploid H23, 250nM, 24h
Procedure, shortened: (§1)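 Cells grown in RPMI-1640 with 10% FBS; 700,000 per well seeded and allowed to adhere 24h. Exposed to 250 nM compound for 24h, then lysed in RIPA buffer on ice for 20 min and cleared at 15,000 rpm for 10 min. 20 µg protein per lane probed for AXIN1; band intensity quantified.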

[6] = tested on: TOPFlash reporter in DLD1 cells; assay: TOPFlash WNT transcriptional reporter in TNKS1 isogenic DLD1 cells; format: cell-based; conditions: Homo sapiens, DLD-1, read-out: TOP-Flash reporter EC50
[7] = tested on: TNKS2^WT, TNKS2^L1136Y and TNKS1 SAM-PARP domains; assay: In vitro PARylation assay with purified SAM-PARP domains; format: biochemical
AXIN1 in SW403 cells = assay: Western blot of AXIN1 in SW403 cells; format: cell-based, human; conditions: SW403 (8p heterozygous), 250nM, 24h
Procedure, shortened: as §1

AXIN1 in DLD1 cells = assay: Western blot of endogenous AXIN1 in TNKS1 isogenic DLD1 cells; format: cell-based; conditions: 500nM or 250nM, 24h
Procedure, shortened: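 DLD1 TNKS1-edited clones made by Cas9 and TNKS1 sgRNA transduction with drug selection, then single-cell cloning by limiting dilution. For blotting, 700,000 cells/well were allowed to adhere 24h and treated with compound for 24h. Lysis in RIPA buffer on ice for 20 min; 20 µg protein per sample blotted for AXIN1; band intensity quantified.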

[8] = tested on: ApcQ1405X/KrasG12D/p53Q97X small intestinal organoids; assay: Organoid viability; format: cell-based, mouse; conditions: six days
PARP3 = molecular target: T1, PARP3 (Homo sapiens, UniProt Q9Y6F1); assay: PARP3 inhibition; format: biochemical; conditions: Fig. S9
T1 sequence (Q9Y6F1 1-533): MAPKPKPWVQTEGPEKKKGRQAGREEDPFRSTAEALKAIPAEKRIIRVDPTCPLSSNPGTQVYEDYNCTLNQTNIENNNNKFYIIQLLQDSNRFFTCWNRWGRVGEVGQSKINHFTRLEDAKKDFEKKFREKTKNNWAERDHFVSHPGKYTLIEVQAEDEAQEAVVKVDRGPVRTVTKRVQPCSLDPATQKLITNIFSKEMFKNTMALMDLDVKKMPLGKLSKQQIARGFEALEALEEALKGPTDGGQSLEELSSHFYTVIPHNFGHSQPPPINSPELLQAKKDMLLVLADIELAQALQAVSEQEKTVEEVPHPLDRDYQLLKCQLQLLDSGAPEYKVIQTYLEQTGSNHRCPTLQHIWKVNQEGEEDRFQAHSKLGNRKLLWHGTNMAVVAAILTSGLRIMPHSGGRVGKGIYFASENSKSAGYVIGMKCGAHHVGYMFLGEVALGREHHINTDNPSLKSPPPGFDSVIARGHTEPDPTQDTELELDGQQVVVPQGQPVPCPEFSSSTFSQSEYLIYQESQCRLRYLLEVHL

SMILES: CS(=O)(=O)c1ccc(-c2nnc(/C=C/c3nnc(-c4ccc(C#N)cc4)o3)n2-c2ccccc2Cl)nc1 [G007-LK, reference compound]
transcriptional response (RNA-seq), Tnks1 KO [1]: broad transcriptional changes
transcriptional response (RNA-seq), Tnks1 WT [1]: broad transcriptional changes
organoid proliferation (organoid area and AlamarBlue) [2]: robust suppression of proliferation across all Tnks1 genotypes
organoid growth over 20 days ([3]; ApcQ1405X organoids): robust suppression of organoid growth
colony formation, OVCAR4 (OVCAR4 cells; OVCAR4, 250nM, with or without Palbociclib): sensitive

inhibition of PARP2 (PARP2): no inhibition
inhibition of PARP1 (PARP1): no inhibition
pEC50 [6]: > 7.00
inhibition of PARP3 (PARP3): no inhibition
SMILES: COc1cc(-c2ccccc2)ncc1C(=O)Nc1ccc2c(=O)[nH]c(-c3ccc(C(C)(C)O)cc3)nc2c1 [TDI-012804, COC1=C(C=NC(=C1)C1=CC=CC=C1)C(=O)NC1=CC=C2C(=O)NC(=NC2=C1)C1=CC=C(C=C1)C(C)(C)O]
colony formation, H23 (H23 cells; 8p diploid H23, 250nM): nor suppress colony formation
colony formation, H23 with suppression of TNKS1 (H23 cells; H23 shTNKS1, 250nM, further enhanced with Palbociclib): significant sensitization
transcriptional response (RNA-seq), Tnks1 KO [1]: near-identical overall transcriptional response to G007-LK treated cultures
transcriptional response (RNA-seq), Tnks1 WT [1]: no significant gene expression changes
toxicity to Tnks1 KO compared to Tnks1 WT AKP-G13D organoids [4]: selectively toxic
AXIN1 protein (western blot), TNKS1 KO ([5]; TNKS1 KO DLD1, 250nM): increased AXIN1 protein
AXIN1 protein (western blot), TNKS1 KO/TNKS2 WT ([5]; TNKS1 KO DLD1 expressing TNKS2 WT cDNA, 250nM): increased AXIN1 protein
AXIN1 protein (western blot), H23 (AXIN1 in H23 cells): did not induce AXIN1 stabilization
effect of L1136Y mutation on potency against TNKS2 [7]: significantly reduced the potency
AXIN1 protein (western blot), SW403 (AXIN1 in SW403 cells): induced AXIN1 stabilization to similar levels as the pan-TNKS inhibitor G007-LK
organoid proliferation over 20 days, Tnks1 HET ([3]; ApcQ1405X Tnks1 HET organoids): significant reduction in proliferation
organoid proliferation over 20 days, Tnks1 KO ([3]; ApcQ1405X Tnks1 KO organoids): significant reduction in proliferation
endogenous AXIN1 protein (western blot), TNKS1 HET (AXIN1 in DLD1 cells; DLD1 TNKS1 HET): marked stabilization
endogenous AXIN1 protein (western blot), TNKS1 KO (AXIN1 in DLD1 cells; DLD1 TNKS1 KO): marked stabilization
endogenous AXIN1 protein (western blot), TNKS1 diploid (AXIN1 in DLD1 cells; DLD1 TNKS1 diploid controls): minimal increase
colony formation, OVCAR4 TNKS1-depleted (OVCAR4 cells; OVCAR4 shTNKS1, 250nM): significantly reduced
toxicity to Tnks1 KO compared to Tnks1 WT AKP-G12D organoids [8]: selectively toxic
